Measurements gathered from unrelated publications.
Each line is one published result; the experiments were not run side by side.

Nc1ccccc1NC(=O)c1ccc(Cn2cnc3c(Nc4ccc(Br)cc4F)ncnc32)cc1
IC50 (HEL; cell growth or viability, MTT; 72 h): 17 µM

O=C(CSc1nc2ccccc2s1)N/N=C/c1ccc(OCC(=O)Nc2cccc([N+](=O)[O-])c2)cc1
IC50 (HEL 299; cell growth or viability, MTS; 72 h): > 100 µM

COc1cccc2c1C(=O)c1c(O)c3c(c(O)c1C2=O)C[C@@](O)(C(=O)CO)C[C@@H]3O[C@H]1C[C@H](N)[C@H](O)[C@H](C)O1
IC50 (H69AR; cell growth or viability, MTT; 75 h): 22.5 µM

CS(=O)(=O)NCCCCN=C=S
IC50 (HDFa; cell growth or viability, MTT; 24 h): 42.9 µM

Cc1cc(NS(=O)(=O)c2ccc(NC(=O)/C(C#N)=C/c3ccc(N4CCOCC4)cc3)cc2)no1
IC50 (HSF; cell growth or viability, MTT; 48 h): > 200 µM

O=C(CSc1nc2ccccc2s1)N/N=C/c1ccc(OCC(=O)Nc2cccc(Cl)c2)cc1
IC50 (HEL 299; cell growth or viability, MTS; 72 h): > 100 µM

OCc1ccc(-c2nn(Cc3cccnc3)c3cccnc23)o1
IC50 (CC-LP-1; cell growth or viability, ATP luminescence): > 46 µM

C(=N\Nc1cc(N/N=C/c2cccc3cccnc23)ncn1)/c1cccc2cccnc12
IC50 (BGC-823; cell growth or viability, MTT; 48 h): 26.8 µM

O=C(NS(=O)(=O)c1ccc(C(F)(F)F)cc1)c1cc2ccccc2n1Cc1ccc(Br)c2ccccc12
IC50 (mouse BMDM; IL-1β release, inhibitor, ELISA; LPS-stimulated): 7.28 µM

COC(=O)c1cc(C(C)=NNc2nc(-c3ccc4c(c3)OCCCO4)cs2)ccc1O
IC50 (HSF; cell growth or viability, MTT; 96 h): 231 µM

COc1ccccc1Cn1nc(-c2ccc(CO)o2)c2ccccc21
IC50 (CC-LP-1; cell growth or viability, ATP luminescence): ~46 µM

COc1ccc(Nc2ncnc3c2ncn3Cc2ccc(C(=O)NO)cc2)cc1
IC50 (NB-4; cell growth or viability, MTT; 72 h): 0.87 µM

O=c1[nH]cc(F)c(=O)[nH]1
IC50 (BGC-823; cell growth or viability, MTT; 48 h): 15.2 µM

Cc1cc(NS(=O)(=O)c2ccc(NC(=O)/C(C#N)=C/c3ccc(N4CCCC4)cc3)cc2)no1
IC50 (HSF; cell growth or viability, MTT; 48 h): > 200 µM

CN(C)CCNC(=O)c1cccn2c(=O)c3cc4ccccc4cc3nc12
IC50 (SNU-449; cell growth or viability, imaging; 72 h): 36.3 µM

O=C(NO)c1ccc(Cn2cnc3c(Nc4ccc(F)c(Cl)c4)ncnc32)cc1
IC50 (NB-4; cell growth or viability, MTT; 72 h): 2.34 µM

COc1cc(Cn2nc(-c3ccc(CO)o3)c3ccccc32)ccn1
IC50 (CC-LP-1; cell growth or viability, ATP luminescence): > 46 µM

Cc1nc(Nc2ncc(C(=O)Nc3c(C)cccc3Cl)s2)cc(N2CC[C@H](O)C2)n1
IC50 (P3HR-1; cell growth or viability, ATP luminescence; 72 h): > 10 µM

O=C(NO)c1ccc(Cn2cnc3c(Nc4cccc([N+](=O)[O-])c4)ncnc32)cc1
IC50 (NB-4; cell growth or viability, MTT; 72 h): 0.58 µM

CONC(=O)c1cccc2c1cc(C)n2-c1nc2c(c(NCc3ccccc3)n1)CCCN2
IC50 (KMS-11; cell growth or viability; 72 h): 2.1 µM

Cc1cc(NS(=O)(=O)c2ccc(NC(=O)/C(C#N)=C/c3ccncc3)cc2)no1
IC50 (HSF; cell growth or viability, MTT; 48 h): > 200 µM

C(=N\Nc1cc(N/N=C/c2ccc3ccccc3n2)nc(-c2ccccc2)n1)/c1ccc2ccccc2n1
IC50 (BGC-823; cell growth or viability, MTT; 48 h): 9.12 µM

COc1ccc(Nc2ncnc3c2ncn3Cc2ccc(C(=O)Nc3ccccc3N)cc2)cc1
IC50 (HEL; cell growth or viability, MTT; 72 h): 16.8 µM

NCc1ccc(-c2nn(Cc3ccncc3)c3ccccc23)o1
IC50 (CC-LP-1; cell growth or viability, ATP luminescence): > 46 µM

CNC(=O)c1cc(Oc2ccc(NC(=O)Nc3ccc(Cl)c(C(F)(F)F)c3)cc2)ccn1
IC50 (BGC-823; cell growth or viability, MTT; 48 h): 6.08 µM

CCC(=CCc1c(O)cc2c(c1O)C(=O)C[C@H](c1ccccc1O)O2)CC
IC50 (HeLa; cell growth or viability, MTT; 48 h): 37.4 µM

O=C(CSc1nc2ccccc2s1)N/N=C/c1ccc(OCC(=O)Nc2ccc(Br)cc2)cc1
IC50 (HEL 299; cell growth or viability, MTS; 72 h): > 100 µM

Cc1cc2c(C(=O)O)cccc2n1-c1nc2c(c(NCc3ccccc3)n1)CCCN2
IC50 (KMS-11; cell growth or viability; 72 h): 0.9 µM

OCc1ccc(-c2nn(Cc3ccncc3)c3ccccc23)o1
IC50 (CC-LP-1; cell growth or viability, ATP luminescence): > 46 µM

O=C(NO)c1ccc(Cn2cnc3c(Nc4ccc(Cl)cc4)ncnc32)cc1
IC50 (NB-4; cell growth or viability, MTT; 72 h): 0.41 µM

COc1cnccc1Cn1nc(-c2ccc(CO)o2)c2ccccc21
IC50 (CC-LP-1; cell growth or viability, ATP luminescence): > 46 µM

Nc1ccccc1NC(=O)c1ccc(Cn2cnc3c(Nc4ccc(Cl)cc4)ncnc32)cc1
IC50 (HEL; cell growth or viability, MTT; 72 h): 13 µM

OCc1ccc(-c2nn(Cc3ccncc3)c3cccnc23)o1
IC50 (CC-LP-1; cell growth or viability, ATP luminescence): > 46 µM

CN1CCC(NC2CCc3[nH]c4c(C(N)=O)ccc(-c5ccccc5Cl)c4c3C2)CC1 (stereo not drawn)
IC50 (BGC-823; cell growth or viability; 96 h): 0.018 µM

O=C(NO)c1ccc(Cn2cnc3c(Nc4ccc(Br)cc4F)ncnc32)cc1
IC50 (HEL; cell growth or viability, MTT; 72 h): 2.46 µM

CNC(=O)c1cc(Oc2ccc(NC(=O)Nc3ccc(Cl)c(C(F)(F)F)c3)cc2)ccn1
IC50 (SNU-449; cell growth or viability, imaging; 72 h): 6.37 µM
